Reference: ChEMBL document CHEMBL1221307, “Substituted 2H-isoquinolin-1-ones as potent Rho-kinase inhibitors: part 2, optimization for blood pressure reduction in spontaneously hypertensive rats” (Bioorg Med Chem Lett, 2010)

Assays:
Type in all cases: ADME, organism-based
[1] = AUC in rat at 0.5 mg/kg, iv; set-up: dose 0.5 mg/kg, route intravenous; details: plasma
In short: (§1)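 Rats given 0.5 mg/kg iv and 10 mg/kg po. The iv plasma values are the mean from three rats; the po plasma values come from a single rat.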

[2] = Oral bioavailability in rat at 10 mg/kg; details: in vivo; in short: as §1
[3] = AUC in rat at 10 mg/kg, po; set-up: dose 10 mg/kg, route oral; details: plasma; in short: as §1

**Q.** What does the source list for `CN1CCC(C(=O)Nc2cc3cc[nH]c(=O)c3cc2Cl)CC1`?
**A.** AUC [1]: 127 ng·h/mL; bioavailability [2]: 70%; AUC [3]: 1780 ng·h/mL

**Q.** Which AUC [1] does the source give for `O=C(Nc1cc2cc[nH]c(=O)c2cc1Cl)C1CCNCC1` here?
**A.** 161 ng·h/mL

**Q.** What about the bioavailability [2] of the same compound?
**A.** 4.4%

**Q.** What about the AUC [3] of the same compound?
**A.** 141 ng·h/mL

**Q.** Which AUC [1] does the source give for `N[C@H]1CC[C@@H](C(=O)Nc2cc3cc[nH]c(=O)c3cc2Cl)CC1` here?
**A.** 119 ng·h/mL

**Q.** And the bioavailability [2]?
**A.** 20%

**Q.** What about the AUC [3] of the same compound?
**A.** 338 ng·h/mL
